Assay results reported in paper PMC5299035 (Drug development research, 2016).

Tests used:
Type in all cases: cell-based
human neutrophils = experiment: Ca2+ mobilization assay in human neutrophils; conditions: Homo sapiens, Neutrophil, read-out: Ca2+ flux human neutrophils EC50
Outline: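 Neutrophils from healthy donors were purified by dextran sedimentation, Histopaque 1077 gradient and hypotonic red-cell lysis (>95% pure, >98% viable). After Fluo-4 AM loading (1.25 μg/mL final, 30 min, 37 °C, dark), cells were seeded at 2 × 10^5/well in HBSS with Ca2+/Mg2+. Fluorescence (485/538 nm) was tracked every 5 s for 240 s at room temperature. Maximum change over baseline was normalised, and EC50 came from a 5-6-point nonlinear fit.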

FPR2 = target: T1, FPR2 (Homo sapiens, UniProt P25090); experiment: Ca2+ mobilization assay in FPR2-HL60 cells; conditions: for Emax: read-out: Ca2+ flux FPR2-HL60 efficacy
T1 sequence (P25090 1-351): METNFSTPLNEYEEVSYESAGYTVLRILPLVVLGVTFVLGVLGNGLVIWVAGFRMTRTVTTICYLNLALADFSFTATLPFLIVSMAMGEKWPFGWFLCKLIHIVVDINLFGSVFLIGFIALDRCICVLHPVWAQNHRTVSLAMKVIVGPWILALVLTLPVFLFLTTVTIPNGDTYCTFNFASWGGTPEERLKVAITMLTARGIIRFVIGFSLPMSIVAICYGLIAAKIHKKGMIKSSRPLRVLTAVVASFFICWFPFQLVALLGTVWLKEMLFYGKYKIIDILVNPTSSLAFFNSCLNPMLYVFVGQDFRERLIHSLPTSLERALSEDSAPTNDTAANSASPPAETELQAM
Outline: (§1)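 FPR2- or FPR3-transfected HL60 cells were grown in RPMI 1640 with 10% heat-inactivated FCS and G418 1 mg/mL. Cells were loaded with Fluo-4 AM (1.25 μg/mL final) for 30 min at 37 °C in the dark, washed, and seeded at 2 × 10^5 cells/well in HBSS+. Fluorescence (ex 485/em 538 nm) was read every 5 s for 240 s at room temperature. Peak rise over baseline was normalised to the reference agonist. EC50 came from 5-6-point nonlinear regression over three independent experiments.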

FPR3 = target: T2, FPR3 (Homo sapiens, UniProt P25089); experiment: Ca2+ mobilization assay in FPR3-HL60 cells; conditions: for Emax: read-out: Ca2+ flux FPR3-HL60 efficacy
T2 sequence (P25089 1-353): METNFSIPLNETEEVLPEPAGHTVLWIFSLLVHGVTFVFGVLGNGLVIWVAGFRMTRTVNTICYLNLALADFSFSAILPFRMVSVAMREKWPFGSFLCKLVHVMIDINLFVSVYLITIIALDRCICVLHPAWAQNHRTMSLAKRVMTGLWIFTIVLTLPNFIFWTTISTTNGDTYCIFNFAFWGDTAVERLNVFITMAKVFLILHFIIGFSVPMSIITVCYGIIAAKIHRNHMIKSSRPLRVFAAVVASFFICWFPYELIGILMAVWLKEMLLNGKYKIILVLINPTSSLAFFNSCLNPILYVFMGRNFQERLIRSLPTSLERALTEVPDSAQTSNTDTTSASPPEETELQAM
Outline: as §1

FPR1 = target: T3, FPR1 (Homo sapiens, UniProt P21462); experiment: Ca2+ mobilization assay in FPR1-HL60 cells; conditions: for Emax: read-out: Ca2+ flux FPR1-HL60 efficacy
T3 sequence (P21462 1-350): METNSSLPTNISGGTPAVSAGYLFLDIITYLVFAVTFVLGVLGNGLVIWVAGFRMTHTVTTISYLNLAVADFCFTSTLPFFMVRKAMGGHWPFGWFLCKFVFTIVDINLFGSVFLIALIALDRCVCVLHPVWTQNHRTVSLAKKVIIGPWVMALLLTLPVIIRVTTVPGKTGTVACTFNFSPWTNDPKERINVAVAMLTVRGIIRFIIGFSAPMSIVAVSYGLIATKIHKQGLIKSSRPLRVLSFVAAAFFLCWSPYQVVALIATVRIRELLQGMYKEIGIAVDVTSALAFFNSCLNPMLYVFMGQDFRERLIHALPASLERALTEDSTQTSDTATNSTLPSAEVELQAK
Outline: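 FPR1-transfected HL60 cells were grown in RPMI 1640 with 10% heat-inactivated FCS, 10 mM HEPES and G418 (1 mg/mL). Cells were loaded with Fluo-4 AM (1.25 μg/mL final) for 30 min at 37 °C in the dark, then washed and seeded in HBSS+ at 2 × 10^5 cells/well. Fluorescence (485/538 nm) was read every 5 s for 240 s at room temperature after compound addition. Peak rise over baseline was set against 5 nM fMLF (100%). EC50 came from nonlinear regression of 5-6-point curves, mean of three independent experiments. No activity meant no response within 2 min (limits: efficacy >20%, EC50 <50 μM).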

mouse neutrophils = experiment: Ca2+ mobilization assay in mouse neutrophils; conditions: % of the response induced by 10 nM WKYMVm
Outline: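 Bone marrow was flushed from BALB/c mouse tibias and femurs and separated on a Percoll gradient (45/50/55/62/81%, 1600g, 30 min, 10 °C). Red cells were removed over Histopaque 1119. Neutrophils were loaded with Fluo-4 AM (1.25 μg/mL final) for 30 min at 37 °C, seeded in HBSS+ at 2 × 10^5 cells/well, and read at 485/538 nm every 5 s for 240 s at room temperature. Responses were normalized to 10 nM WKYMVm. EC50 came from nonlinear regression of 5-6-point curves, three experiments.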

mouse Fpr2 = target: T4, mouse Fpr2 (Mus musculus, UniProt O88536); experiment: Ca2+ mobilization assay in mFpr2-RBL cells
T4 sequence (O88536 1-351): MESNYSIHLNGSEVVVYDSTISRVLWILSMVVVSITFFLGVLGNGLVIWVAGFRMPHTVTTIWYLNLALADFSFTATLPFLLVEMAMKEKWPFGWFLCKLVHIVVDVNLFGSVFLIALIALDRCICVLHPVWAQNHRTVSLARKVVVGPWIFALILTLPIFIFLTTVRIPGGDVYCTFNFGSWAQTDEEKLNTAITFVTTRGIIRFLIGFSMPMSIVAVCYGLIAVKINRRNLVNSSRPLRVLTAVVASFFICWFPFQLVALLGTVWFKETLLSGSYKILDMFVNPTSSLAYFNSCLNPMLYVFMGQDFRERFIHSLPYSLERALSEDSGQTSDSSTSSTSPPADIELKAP
Outline: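 RBL-2H3 cells stably expressing mouse Fpr2 were grown in DMEM with 20% FBS, 10 mM HEPES and G418 (250 μg/ml). Fluo-4 AM (1.25 μg/mL final) was loaded for 30 min at 37 °C in the dark. Cells were seeded in HBSS+ at 2 × 10^5 cells/well, and fluorescence (485/538 nm) was read every 5 s for 240 s at room temperature. Peak rise was normalized to 10 nM WKYMVm (100%). EC50 came from nonlinear regression of 5-6-point curves over three independent experiments.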

Row | Structure (SMILES) | EC50 (human neutrophils) [µM] | Emax (FPR2) [%] | EC50 (FPR3) [µM] | Emax (FPR3) [%] | EC50 (FPR1) [µM] | Emax (FPR1) [%] | EC50 (FPR2) [µM] | EC50 (mouse Fpr2) [µM] | Ca2+ flux mFpr2-RBL efficacy (mouse Fpr2; % of the response induced by 10 nM WKYMVm) [%] | Ca2+ flux mouse neutrophils efficacy (mouse neutrophils) [%]
1 | CCCCc1c(C)nn(CC(=O)Nc2ccc(Br)cc2)c(=O)c1Cc1cccc(OC)c1 [4e, N-(4-Bromophenyl)-2-[4-butyl-5-(3-methoxybenzyl)-3-methyl-6-oxopyridazin-1(6H)-yl]acetamide] | 2.7 ± 0.7 | 90 | – | – | – | – | – | – | – | –
2 | COc1ccc(-c2csc(=O)n2CC(=O)Nc2ccc(Br)cc2)cc1 [9e, N-(4-Bromophenyl)-2-[4-(4-methoxyphenyl)-2-oxothiazol-3-yl]acetamide] | 7.4 ± 2.3 | 100 | 36.1 ± 3.3 | 85 | 2.6 ± 0.6 | 110 | 1.8 ± 0.16 | – | – | –
3 | Cc1csc(=O)n1CC(=O)Nc1ccc(Br)cc1 [9b, N-(4-Bromophenyl)-2-(4-methyl-2-oxo-thiazol-3-yl)acetamide] | 10.7 ± 2.3 | 80 | 27.8 ± 3.2 | 85 | 12.4 ± 2.6 | 70 | 4.1 ± 1.1 | – | – | –
4 | CCCc1c(C)nn(CC(=O)Nc2ccc(Br)cc2)c(=O)c1Cc1cccc(OC)c1 [4d, N-(4-Bromophenyl)-2-[5-(3-methoxybenzyl)-3-methyl-6-oxo-4-propylpyridazin-1(6H)-yl]acetamide] | 3.2 ± 1.2 | 90 | 3.4 ± 0.76 | 65 | – | 115 | – | – | – | –
5 | CC(=O)c1sc(=O)n(CC(=O)Nc2ccc(Br)cc2)c1C [9a, 2-(5-Acetyl-4-methyl-2-oxo-thiazol-3-yl)-N-(4-bromophenyl)acetamide] | 12.2 ± 2.5 | 60 | – | – | 8.9 ± 1.9 | 75 | 5.8 ± 1.4 | – | – | –
6 | COc1cccc(Cc2c(-c3ccccc3)c(C)nn(CC(=O)Nc3ccc(Br)cc3)c2=O)c1 [4f, N-(4-Bromophenyl)-2-[5-(3-methoxybenzyl)-3-methyl-6-oxo-4-phenylpyridazin-1(6H)-yl]acetamide] | 5.4 ± 0.26 | – | – | – | – | 160 | – | 28.8 ± 5.2 | 180 | 95
7 | Nc1ccc(-c2csc(=O)n2CC(=O)Nc2ccc(Br)cc2)cc1 [compound 10, 2-[4-(4-Aminophenyl)-2-oxothiazol-3-yl]-N-(4-bromophenyl)acetamide] | 36.1 ± 3.9 | 65 | – | – | 34.9 ± 4.2 | 80 | 14.7 ± 3.7 | – | – | –
8 | O=C(Cn1c(-c2ccccc2)csc1=O)Nc1ccc(Br)cc1 [9c, N-(4-Bromophenyl)-2-(2-oxo-4-phenyl-thiazol-3-yl)acetamide] | 6 ± 1.5 | 95 | 19.7 ± 2.4 | 135 | 1.8 ± 0.6 | 100 | 2.1 ± 0.6 | – | – | –
9 | O=C(Cn1c(-c2ccc(Cl)cc2)csc1=O)Nc1ccc(Br)cc1 [9g, N-(4-Bromophenyl)-2-[4-(4-chlorophenyl)-2-oxothiazol-3-yl]acetamide] | 12.2 ± 3.1 | 75 | – | – | – | 75 | – | – | – | –
10 | O=C(Cn1c(-c2cccc(Cl)c2)csc1=O)Nc1ccc(Br)cc1 [9f, N-(4-Bromophenyl)-2-[4-(3-chlorophenyl)-2-oxothiazol-3-yl]acetamide] | 11.1 ± 2.8 | 110 | 32.2 ± 3.6 | 75 | 6 ± 1.7 | 75 | 3 ± 0.7 | – | – | –

Stronger by EC50 (human neutrophils), values ahead:

Row | EC50 (human neutrophils) [µM] | Emax (FPR2) [%] | EC50 (FPR3) [µM] | Emax (FPR3) [%] | EC50 (FPR1) [µM] | Emax (FPR1) [%] | EC50 (FPR2) [µM] | EC50 (mouse Fpr2) [µM] | Ca2+ flux mFpr2-RBL efficacy (mouse Fpr2; % of the response induced by 10 nM WKYMVm) [%] | Structure (SMILES) | Ca2+ flux mouse neutrophils efficacy (mouse neutrophils) [%]
11 | 2 ± 0.29 | 90 | – | – | 5.7 ± 2.1 | 110 | 0.51 ± 0.19 | – | – | Cc1cc(=O)n(CC(=O)Nc2ccc(Br)cc2)nc1C [7a, N-(4-Bromophenyl)-2-[3,4-dimethyl-6-oxopyridazin-1(6H)-yl]acetamide] | 70
12 | 0.2 ± 0.056 | 115 | 0.97 ± 0.23 | 95 | – | – | 0.15 ± 0.052 | – | – | Cc1nn(CC(=O)Nc2ccc(Br)cc2)c(=O)cc1-c1ccccc1 [7b, N-(4-Bromophenyl)-2-[3-methyl-6-oxo-4-phenylpyridazin-1(6H)-yl]acetamide] | 75
13 | 1.3 ± 0.3 | 120 | 5.1 ± 1.7 | 100 | – | 90 | – | – | – | COc1cccc(-c2csc(=O)n2CC(=O)Nc2ccc(Br)cc2)c1 [9d, N-(4-Bromophenyl)-2-[4-(3-methoxyphenyl)-2-oxothiazol-3-yl]-acetamide] | –
14 | 1.5 ± 0.4 | – | – | – | – | 60 | – | – | – | O=C(Cn1c(-c2ccc([N+](=O)[O-])cc2)csc1=O)Nc1ccc(Br)cc1 [9h, N-(4-Bromophenyl)-2-[4-(4-nitrophenyl)-2-oxothiazol-3-yl]acetamide] | –
15 | 1.2 ± 0.3 | 100 | 4.1 ± 1.7 | 100 | – | 120 | – | – | – | CCc1c(C)nn(CC(=O)Nc2ccc(Br)cc2)c(=O)c1Cc1cccc(OC)c1 [4c, N-(4-Bromophenyl)-2-[4-ethyl-5-(3-methoxybenzyl)-3-methyl-6-oxopyridazin-1(6H)-yl]acetamide] | –
